Source: ChEMBL document CHEMBL3763045, “Design, Synthesis, and Pharmacological Evaluation of Novel N-Acylhydrazone Derivatives as Potent Histone Deacetylase 6/8 Dual Inhibitors” (J Med Chem, 2016)
Values after ≈ are worked out from the molar mass of the structure shown. Active and inactive are the calls of the source. The rule behind the calls is not given here.

Legend:
[1] = Aqueous solubility of the compound in buffer at pH 7.4 after 24 hrs by spectrophotometric method; type: physicochemical
Summary of the method: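 Water solubility in pH 7.4 buffer, measured spectrophotometrically by the method of Schneider and coworkers.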

MCF7 = experiment: Antiproliferative activity against human MCF7 cells assessed as reduction in cell viability at 40 uM after 48 hrs by MTS assay; type: functional, cell-based
Summary of the method: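 MCF-7 cells exposed at 40 µM for 48 h, viability by MTS; ANOVA with Tukey's post-test against control.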

[2] = target: Histone deacetylase (Rattus norvegicus) (UniProt Q6P6W3+Q99P99+Q99P96+Q4QQW4+Q99P97+Q5RJZ2+B1WBY8); experiment: Inhibition of HDAC in rat liver at 1 uM by fluorimetry
Summary of the method: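 Rat liver HDAC preparation, non-selective enzyme assay, test compounds at 1 µM; % inhibition is the mean of two experiments.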

Histone deacetylase 2 = Histone deacetylase 2 (Homo sapiens, UniProt Q92769); experiment: Inhibition of recombinant human HDAC2 by fluorimetry
Histone deacetylase = experiment: Inhibition of HDAC in rat liver by fluorimetry
Summary of the method: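 Rat liver HDAC IC50 from a six-point enzyme assay, three-fold serial dilution starting at 3 µM or 1 µM depending on compound; mean of two experiments ± SD.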

HepG2 [3] = experiment: Antiproliferative activity against human HepG2 cells assessed as reduction in cell viability at 40 uM after 48 hrs by MTS assay; type: functional, cell-based
HepG2 [4] = experiment: Antiproliferative activity against human HepG2 cells assessed as reduction in cell viability after 48 hrs by MTS assay; type: functional, cell-based; settings: HepG2, 48 h
Histone deacetylase 1 = Histone deacetylase 1 (Homo sapiens, UniProt Q13547); experiment: Inhibition of recombinant human HDAC1 by fluorimetry
[5] = target: T1, Protein deacetylase HDAC6 (Homo sapiens, UniProt Q9UBN7); experiment: Inhibition of recombinant human HDAC6 by fluorimetry
T1 sequence (Q9UBN7 whole entry): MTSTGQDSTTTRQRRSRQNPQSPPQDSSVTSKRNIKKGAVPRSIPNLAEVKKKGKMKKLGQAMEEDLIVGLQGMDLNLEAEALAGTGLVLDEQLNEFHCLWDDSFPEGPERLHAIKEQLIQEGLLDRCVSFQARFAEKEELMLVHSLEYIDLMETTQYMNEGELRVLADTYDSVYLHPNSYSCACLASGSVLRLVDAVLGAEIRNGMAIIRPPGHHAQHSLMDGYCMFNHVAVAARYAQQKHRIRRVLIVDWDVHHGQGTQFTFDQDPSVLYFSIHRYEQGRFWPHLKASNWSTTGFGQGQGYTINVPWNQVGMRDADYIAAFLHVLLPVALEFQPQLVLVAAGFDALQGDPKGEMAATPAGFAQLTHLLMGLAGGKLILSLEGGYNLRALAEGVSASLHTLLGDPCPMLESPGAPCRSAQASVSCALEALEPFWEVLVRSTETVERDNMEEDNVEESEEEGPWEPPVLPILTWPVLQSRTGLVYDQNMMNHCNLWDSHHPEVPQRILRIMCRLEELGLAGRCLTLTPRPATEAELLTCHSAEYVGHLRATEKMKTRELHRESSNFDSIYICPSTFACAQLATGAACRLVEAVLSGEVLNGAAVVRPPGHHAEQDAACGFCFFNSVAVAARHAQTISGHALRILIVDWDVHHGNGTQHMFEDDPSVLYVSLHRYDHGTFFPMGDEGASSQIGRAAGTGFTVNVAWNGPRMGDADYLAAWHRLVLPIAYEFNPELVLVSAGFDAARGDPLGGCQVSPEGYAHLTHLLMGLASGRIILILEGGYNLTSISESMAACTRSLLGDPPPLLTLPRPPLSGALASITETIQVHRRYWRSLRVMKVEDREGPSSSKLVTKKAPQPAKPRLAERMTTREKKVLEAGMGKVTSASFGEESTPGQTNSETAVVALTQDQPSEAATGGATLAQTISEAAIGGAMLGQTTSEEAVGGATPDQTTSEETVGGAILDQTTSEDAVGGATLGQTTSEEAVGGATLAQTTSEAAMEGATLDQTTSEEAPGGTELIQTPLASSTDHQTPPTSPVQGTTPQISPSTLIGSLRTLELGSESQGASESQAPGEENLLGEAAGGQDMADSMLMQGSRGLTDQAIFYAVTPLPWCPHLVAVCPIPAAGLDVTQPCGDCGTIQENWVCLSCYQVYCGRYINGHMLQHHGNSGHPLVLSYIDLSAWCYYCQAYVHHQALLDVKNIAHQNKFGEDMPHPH

Histone deacetylase 8 = target: T2, Histone deacetylase 8 (Homo sapiens, UniProt Q9BY41); experiment: Inhibition of recombinant human HDAC8 by fluorimetry
T2 sequence (Q9BY41 whole entry): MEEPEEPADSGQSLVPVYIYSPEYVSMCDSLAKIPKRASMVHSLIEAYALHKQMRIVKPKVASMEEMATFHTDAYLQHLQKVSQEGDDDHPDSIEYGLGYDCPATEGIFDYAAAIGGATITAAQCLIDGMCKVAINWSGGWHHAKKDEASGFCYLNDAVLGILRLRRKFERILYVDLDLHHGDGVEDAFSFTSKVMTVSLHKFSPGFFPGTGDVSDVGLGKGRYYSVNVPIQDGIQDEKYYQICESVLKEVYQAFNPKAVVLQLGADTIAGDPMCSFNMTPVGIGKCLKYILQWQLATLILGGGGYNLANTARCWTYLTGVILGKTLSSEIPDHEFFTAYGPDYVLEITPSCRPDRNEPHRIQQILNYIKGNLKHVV

[6] = target: T3, Protein deacetylase HDAC6 (Homo sapiens) (UniProt Q9UBN7); experiment: Inhibition of HDAC6 in human A549 cells assessed as induction of tubulin acetylation at 15 to 54 nM after 24 hrs by Western blotting analysis; type: cell-based
T3 sequence (whole entry): T1 sequence (Q9UBN7 whole entry)
Summary of the method: (§1)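 Calu-1 and A549 cells treated 24 h, acetylated tubulin detected by western blot with GAPDH as loading control. DMSO vehicle control; one representative of three independent experiments.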

[7] = target: T3, Protein deacetylase HDAC6 (Homo sapiens); experiment: Inhibition of HDAC6 in human Calu1 cells assessed as induction of tubulin acetylation at 15 to 54 nM after 24 hrs by Western blotting analysis; type: cell-based; settings: Calu-1; summary of the method: as §1
Calu-1 [8] = experiment: Inhibition of cell migration in human Calu1 cells at 15 and 30 nM after 48 hrs by scratch test; type: functional, cell-based
Summary of the method: (§2)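 Calu-1 migration by scratch test after 48 h treatment. DMSO vehicle control; one representative of three independent experiments.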

HT-144 = experiment: Antiproliferative activity against human HT144 cells assessed as reduction in cell viability at 40 uM after 48 hrs by MTS assay; type: functional, cell-based
[9] = Antiproliferative activity against human HT144 cells assessed as reduction in cell viability after 48 hrs by MTS assay; type: functional, cell-based; settings: HT-144, 48 h
HepG2 [10] = experiment: Effect on cell cycle distribution in human HepG2 cells assessed as accumulation at G2/M phase at 5 uM after 24 and 48 hrs by propidium iodide staining-based flow cytometry; type: functional
Summary of the method: (§3)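 Cell cycle of HepG2 cells by flow cytometry after 5 or 10 µM for 24 and 48 h, giving SubG1, G0/G1, S and G2/M fractions. ANOVA with Tukey's post-test against control.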

HepG2 [11] = experiment: Effect on cell cycle distribution in human HepG2 cells assessed as decrease in G0/G1 phase at 5 to 10 uM after 24 to 48 hrs by propidium iodide staining-based flow cytometry; type: functional; summary of the method: as §3
HepG2 [12] = experiment: Effect on cell cycle distribution in human HepG2 cells assessed as decrease in S phase at 5 to 10 uM after 24 to 48 hrs by propidium iodide staining-based flow cytometry; type: functional; summary of the method: as §3
HepG2 [13] = experiment: Effect on cell cycle distribution in human HepG2 cells assessed as accumulation at SubG1 phase at 5 to 10 uM after 24 to 48 hrs by propidium iodide staining-based flow cytometry; type: functional; summary of the method: as §3
[14] = Chemical stability of the compound in acidic buffer assessed as compound hydrolysis at pH 2 measured for 240 mins by HPLC-PDA analysis; type: physicochemical; settings: pH 2, 4 h
Summary of the method: (§4)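 Compounds stirred in pH 7.4 or pH 2 buffer at 37 °C for 240 min; percentage of compound recovered followed over time (30 min and 4 h points). Triplicate runs, values averaged.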

[15] = Chemical stability of compound in phosphate dibasic buffer assessed as compound degradation at pH 7.4 by HPLC-PDA analysis; type: physicochemical; settings: read-out: Drug degradation; summary of the method: as §4
[16] = Lipophilicity, logD of the compound at pH 7.4 after 4 hrs; type: physicochemical; settings: buffer
[17] = Ionization constant, pKa of the compound in buffer measured over 3 hrs by UV spectrometry; type: physicochemical
[18] = Chemical stability of the compound in acidic buffer assessed as compound recovery at pH 2 after 30 mins by HPLC-PDA analysis; type: physicochemical; summary of the method: as §4
[19] = Chemical stability of the compound in acidic buffer assessed as compound recovery at pH 2 after 4 hrs by HPLC-PDA analysis; type: physicochemical; summary of the method: as §4
[20] = target: T3, Protein deacetylase HDAC6 (Homo sapiens); experiment: Inhibition of HDAC6 in human A549 cells assessed as induction of tubulin acetylation at 27 to 54 nM after 24 hrs by Western blotting analysis; type: cell-based; summary of the method: as §1
[21] = target: T3, Protein deacetylase HDAC6 (Homo sapiens); experiment: Inhibition of HDAC6 in human Calu1 cells assessed as induction of tubulin acetylation at 27 to 54 nM after 24 hrs by Western blotting analysis; type: cell-based; settings: Calu-1; summary of the method: as §1
Calu-1 [22] = experiment: Inhibition of cell migration in human Calu1 cells at 27 and 54 nM after 48 hrs by scratch test; type: functional, cell-based; summary of the method: as §2
HepG2 [23] = experiment: Induction of apoptosis in human HepG2 cells at 5 to 10 uM after 24 hrs by TUNEL assay; type: functional, cell-based
Summary of the method: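 HepG2 cells treated 24 h (5 and 10 µM for TUNEL, 5 µM for caspase 3/7). Apoptosis scored by flow cytometry as TUNEL-positive frequency and as cells with activated caspase 3/7. Doxorubicin positive control; ANOVA with Tukey's post-test.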

[24] = acidic buffer, pH 2, read-out: Drug recovery

Sequence of Histone deacetylase 2 (Q92769 whole entry): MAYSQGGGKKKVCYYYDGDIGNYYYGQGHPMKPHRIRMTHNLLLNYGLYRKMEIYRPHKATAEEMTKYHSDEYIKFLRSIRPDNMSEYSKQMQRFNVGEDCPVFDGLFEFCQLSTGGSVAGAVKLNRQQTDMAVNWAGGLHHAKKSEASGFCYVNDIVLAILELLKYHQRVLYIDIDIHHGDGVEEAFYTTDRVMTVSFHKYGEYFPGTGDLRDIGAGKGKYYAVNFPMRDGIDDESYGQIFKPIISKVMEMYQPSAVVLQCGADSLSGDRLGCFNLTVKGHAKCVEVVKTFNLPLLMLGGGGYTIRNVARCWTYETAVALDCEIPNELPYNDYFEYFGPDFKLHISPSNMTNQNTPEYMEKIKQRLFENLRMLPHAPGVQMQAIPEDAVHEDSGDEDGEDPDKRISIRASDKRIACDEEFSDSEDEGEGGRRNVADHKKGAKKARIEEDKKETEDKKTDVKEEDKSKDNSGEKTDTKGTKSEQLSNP
Sequence of Histone deacetylase 1 (Q13547 whole entry): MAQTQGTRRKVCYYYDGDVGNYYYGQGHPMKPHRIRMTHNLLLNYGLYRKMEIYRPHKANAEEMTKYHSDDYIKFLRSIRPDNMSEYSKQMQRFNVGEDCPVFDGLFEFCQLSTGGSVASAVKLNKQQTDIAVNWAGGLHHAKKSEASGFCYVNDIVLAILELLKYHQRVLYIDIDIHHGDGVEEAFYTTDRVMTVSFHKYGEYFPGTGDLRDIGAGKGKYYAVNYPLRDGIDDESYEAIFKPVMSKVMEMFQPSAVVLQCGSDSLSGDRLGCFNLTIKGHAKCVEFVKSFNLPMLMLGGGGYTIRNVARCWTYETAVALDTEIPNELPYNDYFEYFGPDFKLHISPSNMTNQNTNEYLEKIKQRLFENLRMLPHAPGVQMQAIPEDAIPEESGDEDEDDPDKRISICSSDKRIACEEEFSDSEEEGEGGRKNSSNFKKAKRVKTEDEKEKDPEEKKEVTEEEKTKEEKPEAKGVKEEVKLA

SMILES	solubility at 24 h [1]	Activity (MCF7)	inhibition [2]	IC50 (Histone deacetylase 2)	Activity (HepG2 [3])	IC50 (Histone deacetylase 1)	IC50 [5]	IC50 (Histone deacetylase 8)	Activity (HT-144)	also measured
CN(C)c1ccc(C(=O)N/N=C/c2cccc(C(=O)O)c2)cc1	> 70 µM									
COC(=O)c1ccc(/C=N/N(C)C(=O)c2ccc(N(C)C)cc2)cc1	1.4 µM (≈ 0.475 µg/mL)									
CN(C)c1ccc(C(=O)N/N=C/c2ccc(C(=O)NO)cc2)cc1	15 µM (≈ 4.9 µg/mL)	Active	90.4%	> 3 µM	Active	> 3 µM	0.015 µM	0.23 µM	Active	IC50 (Histone deacetylase): 0.021 µM; IC50 (HepG2 [4]): 9.48 µM; inhibition [6]: Active; inhibition [7]: Active; inhibition (Calu-1 [8]): Active; IC50 [9]: 21.2 µM; Activity (HepG2 [10]): Active; Activity (HepG2 [11]): Active; Activity (HepG2 [12]): Active; Activity (HepG2 [13]): Active; Stability [14]: Unstable; degraded [15]: > 15%; logD at 4 h [16]: 0.68; pKa at 3 h [17]: 8.1
COC(=O)c1cccc(/C=N/N(C)C(=O)c2ccc(N(C)C)cc2)c1	8.2 µM (≈ 2.78 µg/mL)									
CN(/N=C/c1cccc(C(=O)NO)c1)C(=O)c1ccc(N(C)C)cc1	> 70 µM	Active	33.4%	> 10 µM	Active	> 10 µM	2.5 µM	2 µM	Active	
COC(=O)c1ccc(/C=N/NC(=O)c2ccc(N(C)C)cc2)cc1	1.7 µM (≈ 0.553 µg/mL)									
C/C(=N\N(C)C(=O)c1ccc(N(C)C)cc1)c1ccc(C(=O)NO)cc1	122 µM (≈ 43.2 µg/mL)	Active		> 3 µM	Active	> 3 µM	0.097 µM	0.054 µM	Active	IC50 (HepG2 [4]): 30.3 µM; IC50 [9]: 51.6 µM; Stability [14]: Unstable; degraded [15]: > 15%; Stability ([18]; buffer, pH 2, 0.5 h): Unstable
CN(/N=C/c1ccc(C(=O)NO)cc1)C(=O)c1ccc(N(C)C)cc1	> 64 µM	Active	90.4%	> 3 µM	Active	> 3 µM	0.027 µM	0.13 µM	Active	IC50 (Histone deacetylase): 0.018 µM; IC50 (HepG2 [4]): 24.1 µM; IC50 [9]: 36.1 µM; Stability [14]: Unstable; degraded [15]: > 15%; remaining at 4 h [19, 24]: 70%; logD at 4 h [16]: 0.98; pKa at 3 h [17]: 8.1; inhibition [20]: Active; inhibition [21]: Active; inhibition (Calu-1 [22]): Active
CN(/N=C/c1ccc(C(=O)O)cc1)C(=O)c1ccc(N(C)C)cc1	> 67 µM		-8.7%							
CN(C)c1ccc(C(=O)N/N=C/c2cccc(C(=O)NO)c2)cc1	> 67 µM	Active	66%	> 10 µM	Active	> 10 µM	0.39 µM	2.2 µM	Active	IC50 (Histone deacetylase): 1.2 µM
CN(C)c1ccc(C(=O)N/N=C/c2ccc(C(=O)O)cc2)cc1	> 77 µM		-9.1%							
COC(=O)c1cccc(/C=N/NC(=O)c2ccc(N(C)C)cc2)c1	3.7 µM (≈ 1.2 µg/mL)		-4.6%							
CN(/N=C/c1cccc(C(=O)O)c1)C(=O)c1ccc(N(C)C)cc1	> 67 µM		-5.8%							
C/C(=N\NC(=O)c1ccc(N(C)C)cc1)c1ccc(C(=O)NO)cc1	6.2 µM (≈ 2.11 µg/mL)	Active		> 3 µM	Active	> 3 µM	0.056 µM	0.11 µM	Active	IC50 (HepG2 [4]): 11.5 µM; IC50 [9]: 20 µM; Activity (HepG2 [11]): Active; Activity (HepG2 [12]): Active; Activity (HepG2 [13]): Active; Activity (HepG2 [23]): Active; Stability [14]: Unstable; degraded [15]: > 15%; Stability ([19]; buffer, pH 2, 4 h): Unstable; remaining at 0.5 h [18, 24]: 6%
